Assay results taken from ChEMBL document CHEMBL1154639, “Application of Huisgen (3+2) cycloaddition reaction: synthesis of 1-(2,3-dihydrobenzofuran-2-yl-methyl [1,2,3]-triazoles and their antitubercular evaluations” (2010).
Values after ≈ are worked out from the molar mass of the structure shown.

These molecules were tested on Mycobacterium tuberculosis (assay: Antitubercular activity against Mycobacterium tuberculosis H37Rv after 30 days by agar microdilution method).
Format: functional
How it was run: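 M. tuberculosis H37Rv grown on L-J medium, harvested into 0.85% saline with 0.05% Tween-80. Compounds from a 1 mg/mL DMSO stock, two-fold dilutions in Middlebrook 7H10 agar slants with OADC. Slants preincubated 24 h at 37 °C, then streaked with 5 × 10^4 bacilli per tube and held at 37 °C. Growth read at 30 days against drug-free controls; MIC determined.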
In the case of Cc1ccc(C)c2c1CC(Cn1cc(CO)nn1)O2 (stereo not given), the MIC is reported as 12.5 µg/mL (≈ 48.2 µM). With CCCCCc1cn(CC2Cc3cc(C#N)ccc3O2)nn1 (stereo not given) the MIC was over 12.5 µg/mL. For Cc1ccc(C)c2c1CC(CN=[N+]=[N-])O2 (stereo not given), the MIC was over 12.5 µg/mL. For CCCCCCc1cn(CC2Cc3cc(C#N)ccc3O2)nn1 (stereo not given), the MIC was over 12.5 µg/mL. In the case of N#Cc1ccc2c(c1)CC(Cn1cc(Cc3ccccc3)nn1)O2 (stereo not given), the MIC is reported as over 12.5 µg/mL. O=Cc1ccc2c(c1)CC(Cn1cc(-c3ccccc3)nn1)O2 (stereo not given) was tested, and the MIC was over 12.5 µg/mL. CCCCCC(O)c1cn(CC2Cc3cc(C#N)ccc3O2)nn1 (stereo not given) was tested, and the MIC was over 25 µg/mL. O=Cc1ccc2c(c1)CC(Cn1cc(Cc3ccccc3)nn1)O2 (stereo not given) showed an MIC of over 12.5 µg/mL. Molecule [N-]=[N+]=NCC1Cc2cc(C=O)ccc2O1 (stereo not given) has an MIC of over 12.5 µg/mL. CCCCCc1cn(CC2Cc3cc(C=O)ccc3O2)nn1 (stereo not given) gave an MIC of 12.5 µg/mL (≈ 41.8 µM). Work on c1ccc(Cc2cn(CC3Cc4c(ccc5ccccc45)O3)nn2)cc1 (stereo not given) yielded an MIC of over 12.5 µg/mL. CCCCCc1cn(CC2Cc3c(ccc4ccccc34)O2)nn1 (stereo not given) gave an MIC of 12.5 µg/mL (≈ 38.9 µM). In the case of CCCCCc1cn(CC2Cc3c(C)ccc(C)c3O2)nn1 (stereo not given), the MIC is reported as over 12.5 µg/mL. In the case of OCc1cn(CC2Cc3c(ccc4ccccc34)O2)nn1 (stereo not given), the MIC is reported as over 12.5 µg/mL. Cc1ccc(C)c2c1CC(Cn1cc(Cc3ccccc3)nn1)O2 (stereo not given) was tested, and the MIC was over 12.5 µg/mL. For CCCCCCc1cn(CC2Cc3c(C)ccc(C)c3O2)nn1 (stereo not given), the MIC was over 12.5 µg/mL. N#Cc1ccc2c(c1)CC(CN=[N+]=[N-])O2 (stereo not given) was tested, and the MIC was over 12.5 µg/mL. In the case of c1ccc(-c2cn(CC3Cc4c(ccc5ccccc45)O3)nn2)cc1 (stereo not given), the MIC is reported as over 12.5 µg/mL. Cc1ccc(C)c2c1CC(Cn1cc(-c3ccccc3)nn1)O2 (stereo not given) gave an MIC of over 12.5 µg/mL. In the case of Cc1ccc(C)c2c1CC(Cn1cc(CCO)nn1)O2 (stereo not given), the MIC is reported as over 12.5 µg/mL. For N#Cc1ccc2c(c1)CC(Cn1cc(CCO)nn1)O2 (stereo not given), the MIC was over 12.5 µg/mL. With [N-]=[N+]=NCC1Cc2c(ccc3ccccc23)O1 (stereo not given) the MIC was 3.12 µg/mL (≈ 13.9 µM). CCCCCCc1cn(CC2Cc3cc(C=O)ccc3O2)nn1 (stereo not given) was tested, and the MIC was 6.25 µg/mL (≈ 19.9 µM). Molecule OCCc1cn(CC2Cc3c(ccc4ccccc34)O2)nn1 (stereo not given) has an MIC of over 12.5 µg/mL. With O=Cc1ccc2c(c1)CC(Cn1cc(CO)nn1)O2 (stereo not given) the MIC was over 12.5 µg/mL. Molecule N#Cc1ccc2c(c1)CC(Cn1cc(CO)nn1)O2 (stereo not given) has an MIC of over 25 µg/mL. Molecule N#Cc1ccc2c(c1)CC(Cn1cc(-c3ccccc3)nn1)O2 (stereo not given) has an MIC of over 12.5 µg/mL. CCCCCC(O)c1cn(CC2Cc3c(C)ccc(C)c3O2)nn1 (stereo not given) gave an MIC of over 12.5 µg/mL. With CC[C@@H](CO)NCCN[C@@H](CC)CO [ETHAMBUTOL] the MIC was 3.25 µg/mL (≈ 15.9 µM). NNC(=O)c1ccncc1 [ISONIAZID] was tested, and the MIC was 0.75 µg/mL (≈ 5.47 µM).
